Bioassay records deposited in PubChem by several laboratories.
In the library only some 2% were active in any assay of this set; here they are far more common.
TRPN1 ag: zebrafish TRPN1 (NompC) channel agonism; HEK293 zebrafish TRPN1-YFP, Fluo-8 calcium fluorescence; 100% = response to 87 µM carbachol; activation, % at 3 µM; hit rate 0.18% among 220,000; AID 1424;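 active = activation above its plate's cutoff, the mean activation of test wells on that plate plus 3 SD, cut at about 19% in these data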;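 also: 0% = DMSO alone and 100% = 87 µM carbachol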
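System: zebrafish TRPN1-YFP in HEK293 cells / Dosing: 3 µM single point / Timing: dye loading 1 h at 37 °C, then 30 min room temperature / Signal: Fluo-8 calcium fluorescence, excitation 470-495 nm, emission 515-575 nm / Read-out basis: percent activation from peak over basal fluorescence ratio, control-normalized / Control set: high carbachol 87 µM, low DMSO alone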
GPR7 antag: antagonists of human GPR7 (neuropeptides B/W receptor 1); P48145; GPR7-expressing cells, fluorescence antagonist assay; inhibition, % at 4.4 µM; hit rate 1.1% among 290,000; in the data active = inhibition above about 16%, passing the limit was not always enough;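 also: cells stimulated with the agonist NPW; 0% = agonist with vehicle and 100% = vehicle without agonist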
Target sequence (P48145 whole entry, looked up): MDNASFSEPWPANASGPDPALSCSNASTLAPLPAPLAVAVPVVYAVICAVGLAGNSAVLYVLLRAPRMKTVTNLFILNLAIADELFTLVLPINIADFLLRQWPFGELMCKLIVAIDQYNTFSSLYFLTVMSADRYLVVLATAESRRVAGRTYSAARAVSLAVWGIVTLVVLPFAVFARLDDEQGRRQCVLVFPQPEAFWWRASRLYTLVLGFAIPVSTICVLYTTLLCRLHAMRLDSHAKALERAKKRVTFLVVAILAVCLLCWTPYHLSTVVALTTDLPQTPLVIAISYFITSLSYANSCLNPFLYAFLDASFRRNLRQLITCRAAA
TRPML3 ag: human mucolipin-3 channel agonism. Q8TDD5. HEK293 TRPML3-YFP, Fluo-8 calcium fluorescence; 100% = the carbachol control signal. activation, % at 3 µM. hit rate 0.29% among 220,000;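 active = activation above its plate's cutoff, the mean activation of the plate's test wells plus 3 SD, cut at about 12% in these data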;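 also: 0% = DMSO only wells and 100% = carbachol wells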
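Material: HEK293 cells stably carrying human TRPML3-YFP; compound dosing: single dose, 3 µM final nominal compound, 0.3% DMSO final; incubation: 1-h 37 °C dye load, 5-s basal, 120-s post-compound reads; technique: Fluo-8 intracellular calcium fluorescence, excitation 470-495 nm, emission 515-575 nm; read-out basis: percent activation from peak-to-basal fluorescence ratio, scaled between DMSO and carbachol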
CRFR2-BP ag: agonists of human CRF-binding protein/CRF-R2 receptor complex; AID 588473; HEK293 CRF-R2/CRF-BP, calcium dye fluorescence (FLIPR); percent of saturating CRF peptide response; activation, % at 13.2 µM; hit rate 0.46% among 350,000;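 active = activation of at least 50%, plus an integration ratio under a set limit after plate pattern correction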;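 also: plate controls were neutral control wells without compound for no effect and CRF at EC100 for full effect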
CRFBP-R2 block: blocks CRF-induced signaling of the CRF-BP/CRF-R2 complex. hit rate 0.59% among 350,000. HEK293 CRF-R2/CRF-BP, CRF-induced calcium fluorescence. inhibition, % at 11.8 µM. AID 588475;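 active = inhibition of the ligand-induced calcium signal above about 50% at the single tested concentration, limit read from the data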
GPR7 antag cf: human GPR7 antagonism, confirmation assay | shares compounds with GPR7 antag | GPR7-expressing cells, calcium fluorescence antagonist mode | inhibition, % at 4.4 µM | hit rate 52% among 2,400 | AID 1952; in the data active = inhibition above about 24%;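 also: stimulated with the GPR7 agonist NPW; 0% = agonist plus vehicle and 100% = vehicle alone without agonist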
MCHR1 antagonist: antagonizes human MCHR1, a GPR7 antagonist counter-screen; shares compounds with GPR7 antag; MCHR1-expressing cells, fluorescence antagonist assay; inhibition, % at 4.4 µM; hit rate 62% among 2,400; AID 2148; in the data active = inhibition above about 22%;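 also: 0% = vehicle with agonist and 100% = vehicle without agonist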
* marks the source's active call; other numbers are inactive results.

How did NC(=O)N/N=C/c1coc2ccc(O)cc2c1=O do in these assays?
TRPN1 ag: 0; GPR7 antag: 21*; TRPML3 ag: -1; CRFR2-BP ag: -1; CRFBP-R2 block: -5; GPR7 antag cf: 5; MCHR1 antagonist: 4

What do the screens show for `Cc1ccc2c(c1)c1c(n2CC(O)CNC2CCCC2)CCCC1` (configuration not stated)?
TRPN1 ag: 1; GPR7 antag: 23*; TRPML3 ag: 1; CRFR2-BP ag: 3; CRFBP-R2 block: -22; GPR7 antag cf: 53*; MCHR1 antagonist: 41*

Results for CCOC(=O)C1CCN(Cc2cc(Cl)c3ccccc3c2O)CC1 ?
GPR7 antag: 16; CRFR2-BP ag: 5; CRFBP-R2 block: -4

Results for CC(=O)C1=C(O)C(=O)N(Cc2ccccc2)C1c1ccc([N+](=O)[O-])cc1 (configuration not stated) ?
GPR7 antag: -1

Results for CC(C)Cc1csc(=S)[nH]1 ?
CRFR2-BP ag: -2; CRFBP-R2 block: 13

Results for Fc1cc(Br)ccc1NC(=S)NCCc1ccccc1 ?
TRPN1 ag: 9; GPR7 antag: 38*; TRPML3 ag: 2; CRFR2-BP ag: 1; CRFBP-R2 block: 4; GPR7 antag cf: 6; MCHR1 antagonist: 35*

What do the screens show for `O=C(CSc1nnnn1-c1cccc(F)c1)NC1CC1`?
CRFR2-BP ag: -1; CRFBP-R2 block: -3

How did CC(C)OCCCNc1ccc(N2C(=O)CCCC2=O)cc1[N+](=O)[O-] do in these assays?
GPR7 antag: -18; CRFR2-BP ag: 1; CRFBP-R2 block: 1

Results for Nc1ccc(-c2nc3nc(N)nc(N)c3nc2-c2ccc(N)cc2)cc1 ?
TRPN1 ag: 0; GPR7 antag: -10; TRPML3 ag: 1; CRFR2-BP ag: 0; CRFBP-R2 block: -4

What do the screens show for `Cc1ccccc1CSc1nnc(-c2cccs2)n1Cc1ccco1`?
TRPN1 ag: -2; GPR7 antag: 11; TRPML3 ag: -1; CRFR2-BP ag: -1; CRFBP-R2 block: 33

How did CN(CC(=O)Nc1ccccc1C(=O)NC1CC1)Cc1ccc(Cl)s1 do in these assays?
CRFR2-BP ag: -1; CRFBP-R2 block: -2

Results for COc1cc(C(=O)NCc2nnc(SCC(=O)N3CCc4ccccc43)o2)cc(OC)c1OC ?
TRPN1 ag: -1; GPR7 antag: 30*; TRPML3 ag: 0; CRFR2-BP ag: -2; CRFBP-R2 block: 20; GPR7 antag cf: 0; MCHR1 antagonist: -15

How did CC(C)(CO)NCc1c(OCc2ccc(Cl)cc2)ccc2ccccc12 do in these assays?
GPR7 antag: 32*; CRFR2-BP ag: -2; CRFBP-R2 block: -2; GPR7 antag cf: 27*; MCHR1 antagonist: 15

How did COCc1ccc(CN2CCC(C(=O)Nc3cccc(-c4cccc(Cl)c4)c3)CC2)o1 do in these assays?
GPR7 antag: 27*; CRFR2-BP ag: 6; CRFBP-R2 block: 5; GPR7 antag cf: 41*; MCHR1 antagonist: 82*

How did CCCCCCCNC(=O)C1(CC2CC(c3ccc(Cl)cc3)=NO2)CCN(C(=O)CCCCCBr)CC1 (configuration not stated) do in these assays?
GPR7 antag: -6; CRFR2-BP ag: -1; CRFBP-R2 block: -1

What do the screens show for `CC1CN(CC(O)COC(c2ccc(Cl)cc2)c2ccc(Cl)cc2)CC(C)O1` (configuration not stated)?
TRPN1 ag: 0; GPR7 antag: 21*; TRPML3 ag: 1; CRFR2-BP ag: -1; CRFBP-R2 block: -54; GPR7 antag cf: 9; MCHR1 antagonist: 40*

How did Cc1ccc(N2C(=O)c3cccc4c([N+](=O)[O-])ccc(c34)C2=O)c2cccnc12 do in these assays?
TRPN1 ag: 1; GPR7 antag: -9; TRPML3 ag: 0; CRFR2-BP ag: 4; CRFBP-R2 block: 20

How did CN(C)c1ccc(C=C2C(=O)OC(C)(C(C)(C)C)OC2=O)cc1 (configuration not stated) do in these assays?
TRPN1 ag: 0; GPR7 antag: -8; TRPML3 ag: 0; CRFR2-BP ag: 4; CRFBP-R2 block: 48

What do the screens show for `O=S(=O)(Nc1ncccn1)c1ccc(NC(=S)NCCc2ccccc2)cc1`?
TRPN1 ag: 1; GPR7 antag: -20; TRPML3 ag: 0; CRFR2-BP ag: 0; CRFBP-R2 block: -3

What do the screens show for `O=S(=O)(c1ccc(OCC(O)CN2CCN(c3ccccc3)CC2)cc1)N1CCOCC1` (configuration not stated)?
TRPN1 ag: 3; GPR7 antag: 25*; TRPML3 ag: 1; CRFR2-BP ag: 8; CRFBP-R2 block: -16; GPR7 antag cf: 5; MCHR1 antagonist: 12

Results for CCCCn1c(N)c(N(CCOC)C(=O)CCNC(=O)c2ccccc2Cl)c(=O)[nH]c1=O ?
GPR7 antag: 26*; CRFR2-BP ag: 1; CRFBP-R2 block: -1; GPR7 antag cf: -4; MCHR1 antagonist: -2

What do the screens show for `CN1CCN(c2ccccc2/C=C2/C(=O)Nc3ccccc32)CC1`?
GPR7 antag: -6; CRFR2-BP ag: 2; CRFBP-R2 block: -10

What do the screens show for `COC(=O)C(Cc1c[nH]c2ccccc12)NC(=O)C1CC1` (configuration not stated)?
GPR7 antag: 2; CRFR2-BP ag: 2; CRFBP-R2 block: -4

Results for CCOC(=O)Cc1csc(NC(=O)Cc2ccccc2[N+](=O)[O-])n1 ?
TRPN1 ag: 1; GPR7 antag: -10; TRPML3 ag: 0; CRFR2-BP ag: 0; CRFBP-R2 block: -12

What do the screens show for `C=CC[C@H](CC(=O)OC(C)(C)C)C(=O)OC[C@@H]1CCCN1C(=O)[C@@H](CC=C)CC(=O)N[C@H](CO)Cc1ccccc1`?
CRFR2-BP ag: -1; CRFBP-R2 block: -3

What do the screens show for `CCCCn1c(=N)n(CC(O)COc2ccc(C)cc2)c2ccccc21` (configuration not stated)?
TRPN1 ag: -1; GPR7 antag: 36*; TRPML3 ag: -1; CRFR2-BP ag: 1; CRFBP-R2 block: -36; GPR7 antag cf: 28*; MCHR1 antagonist: 39*

How did CC(=O)Nc1ccc(S(=O)(=O)N2CCN(c3ccccn3)CC2)cc1 do in these assays?
TRPN1 ag: 2; GPR7 antag: -6; TRPML3 ag: 0; CRFR2-BP ag: 0; CRFBP-R2 block: -14

What do the screens show for `CCC(C)Sc1nc2c(c(=O)[nH]1)C(c1cccs1)C1=C(CCCC1=O)N2` (configuration not stated)?
TRPN1 ag: -3; GPR7 antag: 32*; TRPML3 ag: -1; CRFR2-BP ag: 0; CRFBP-R2 block: 16; GPR7 antag cf: 25*; MCHR1 antagonist: 30*

Results for CN1CCC(Oc2ccccc2Sc2ccc(C(F)(F)F)cc2)CC1 ?
TRPN1 ag: 1; GPR7 antag: 27*; TRPML3 ag: 1; CRFR2-BP ag: -2; CRFBP-R2 block: -12; GPR7 antag cf: 30*; MCHR1 antagonist: 64*
